Test results reported in ChEMBL document CHEMBL3817762, “Monoacidic Inhibitors of the Kelch-like ECH-Associated Protein 1: Nuclear Factor Erythroid 2-Related Factor 2 (KEAP1:NRF2) Protein-Protein Interaction with High Cell Potency Identified by Fragment-Based Discovery” (J Med Chem, 2016).

How the values were obtained:
Assay type in all cases: ADME, organism-based
[1] = Drug level in Han Wistar rat blood at 50 umol/kg, iv dosed up to 6 hrs infusions by LC-MS/MS analysis; conditions: whole blood, read-out: Drug uptake
Procedure, shortened: (§1)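 Han Wistar rats (250-300 g, n=8/group) received the compound by IV infusion over 6 h at 10, 35 or 50 µmol/kg. Blood concentration was taken as the steady-state level over the 6 h infusion period.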

[2] = Drug level in Han Wistar rat blood at 35 umol/kg, iv dosed up to 6 hrs infusions by LC-MS/MS analysis; conditions: whole blood, read-out: Drug uptake; procedure, shortened: as §1
[3] = Drug level in Han Wistar rat blood at 10 umol/kg, iv dosed up to 6 hrs infusions by LC-MS/MS analysis; conditions: whole blood, read-out: Drug uptake; procedure, shortened: as §1
[4] = Systemic oral bioavailability in Han Wistar rat at 2 mg/kg after 24 hrs by LC-MS/MS analysis; conditions: in vivo
Procedure, shortened: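 Han Wistar rats (n=3) were dosed IV and PO in a crossover design with a two-day washout. Blood was sampled over 24 h and analysed by LC/MS/MS.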

concentration at 6 h [1]: 1440 nM
concentration at 6 h [2]: 946 nM
concentration at 6 h [3]: 407 nM
bioavailability [4]: 7%
Compound: COc1cc([C@@H](CC(=O)O)c2ccc(C)c(CN3C[C@@H](C)Oc4ccccc4S3(=O)=O)c2)cc2nnn(C)c12
